Activity calls are given as the source filed them.
How the values were obtained:
Rattus norvegicus [1] = species on record: Rattus norvegicus; assay: Ability to inhibit the uptake of tritiated dopamine (DA) at 1 uM concentration; assay type: functional
How it was run: (§1)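 Rat synaptosomal uptake as above: striatal P2 for [3H]DA (50–300 nM, 3 min) and cortical P2 for [3H]5-HT (100–200 nM, 6 min). 37 °C after 10-min preincubation with compound. […] Blanks incubated in ice water. Filter-retained tritium counted by liquid scintillation.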

Rattus norvegicus [2] = species on record: Rattus norvegicus; assay: Ability to inhibit the uptake of tritiated norepinephrine (NE) at 0.1 uM concentration; assay type: functional
How it was run: (§2)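 Male Wistar rat brain synaptosomes (P2 fraction): hypothalamus for NE, striatum for DA, cerebral cortex for 5-HT. Buffer is Tris- or HEPES-buffered salt medium with glucose, ascorbate and nialamide, pH 7.4 at 37 °C. Preincubated 10 min at 37 °C with compound. Uptake started with [3H]NE 100–300 nM, [3H]DA 50–300 nM or [3H]5-HT 100–200 nM, incubated 3 min (DA) or 6–10 min (NE, 5-HT). Blanks held on ice. Filtered, counted by scintillation.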

Rattus norvegicus [3] = species on record: Rattus norvegicus; assay: Ability to inhibit the uptake of tritiated serotonin(5-HT) at 1 uM concentration; assay type: functional; how it was run: as §1
[4] = target: Sodium-dependent dopamine transporter (Rattus norvegicus) (UniProt P23977); assay: Inhibition of tritiated dopamine (DA) uptake at 0.1 uM concentration; assay type: functional; how it was run: as §2
Mus musculus [5] = species on record: Mus musculus; assay: Antagonism of tetrabenazine (TBZ)-induced depression in mice measured for ptosis; assay type: functional; details: Mus musculus; read-out: ED50
How it was run: (§3)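 Nonfasted male Swiss Webster mice, 18–24 g, ten per dose level and in saline controls. Test compound given ip 30 min before tetrabenazine 32 mg/kg ip; dose expressed as free base. Motor activity and ptosis scored. Control response ≤90% corrected by Abbott's formula.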

[6] = target: Sodium-dependent serotonin transporter (Rattus norvegicus) (UniProt P31652); assay: Inhibition of tritiated serotonin(5-HT) uptake at 0.1 uM concentration; assay type: functional; how it was run: as §2
[7] = target: Serotonin 1 (5-HT1) receptor (Rattus norvegicus) (UniProt P28564+P30940+P19327+P28565); assay: Binding affinity towards serotonin S1 receptor at 1.0 uM; assay type: protein assay
How it was run: (§4)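 Rat brain crude synaptic membranes in 20 mM NaHEPES pH 7.5. Ligands: α1 cortex […] 0.4 nM, nonspecific with (-)-NE 100 μM, 30 min at 25 °C. […] D2 striatum [3H]spiperone 0.05 nM with (+)-butaclamol 1 μM, 45 min at 37 °C. S1 cortex [3H]5-HT 1 nM plus glutathione and MgCl2, with 5-HT 10 μM, 20 min at 37 °C. […] Samples filtered on GF/B and counted.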

Rattus norvegicus [8] = species on record: Rattus norvegicus; assay: Ability to inhibit the uptake of tritiated norepinephrine (NE); assay type: functional; how it was run: as §2
[9] = target: Serotonin 2 (5-HT2) receptor (Rattus norvegicus) (UniProt P30994+P08909+P14842); assay: (§5) Binding affinity towards 5-hydroxytryptamine 2 receptor at 1.0 uM concentration; assay type: protein assay; how it was run: as §4
[10] = target: D(2) dopamine receptor (Rattus norvegicus) (UniProt P61169); assay: Binding affinity towards dopamine receptor D2 at 1.0 uM concentration; how it was run: as §4
Mus musculus [11] = species on record: Mus musculus; assay: Gross behavioral effects ascertained in mice; W indicates weak stimulant or depressant activity of little significance.; assay type: functional, organism-based
How it was run: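 Male Swiss Webster mice, 18–24 g, three per dose, given ip doses of 1, 3, 10, 30, 100 and 300 mg/kg. Observed for gross behavior and held for 4 days. Scored as weak (W), stimulant (S), depressant (D) or convulsant (C).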

Mus musculus [12] = species on record: Mus musculus; assay: Antagonism of tetrabenazine (TBZ)-induced depression measured in mice by motor activity; assay type: functional; details: Mus musculus; read-out: ED50; how it was run: as §3
Rattus norvegicus [13] = species on record: Rattus norvegicus; assay: Ability to inhibit the uptake of tritiated dopamine (DA) 0.1 uM concentration; assay type: functional; how it was run: as §2
[14] = target: Sodium-dependent serotonin transporter (Rattus norvegicus) (UniProt P31652); assay: Ability to inhibit the uptake of [3H]- serotonin(5-HT) 0.1 uM concentration at rat brain synaptosomes; assay type: functional, subcellular; how it was run: as §2
[15] = target: Norepinephrine transporter (Rattus norvegicus) (UniProt Q9WTR4); assay: Ability to inhibit the uptake of [3H]norepinephrine (NE) 0.1 uM concentration at rat brain synaptosomes; assay type: functional, subcellular; how it was run: as §2
Mus musculus [16] = assay: (§6) Ability to antagonise intraperitoneal dose; inactive (<10% antagonism) at 30 mgjkg is represented as I-30.; assay type: functional, organism-based; how it was run: as §3
Mus musculus [17] = species on record: Mus musculus; assay: Gross behavioral effects ascertained in mice; D indicates significant depressant properties.; assay type: functional, organism-based
How it was run: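 Male Swiss Webster albino mice, 18–24 g, three per dose, given ip 1, 3, 10, 30, 100 and 300 mg/kg. Gross behaviour observed and held 4 days. Estimated LD50 range from lethality count on day 4. Scored as weak stimulant/depressant, significant stimulant, significant depressant or overt convulsant.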

Rattus norvegicus [18] = species on record: Rattus norvegicus; assay: Ability to inhibit the uptake of tritiated serotonin(5-HT) %inhibition; assay type: functional
How it was run: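 Rat brain synaptosomes (male Wistar P2 fraction) from hypothalamus (NE), striatum (DA) or cerebral cortex (5-HT), in Tris or HEPES Krebs-type medium with nialamide, pH 7.4. Preincubation 10 min at 37 °C with compound. Then [3H]NE 100–300 nM, [3H]DA 50–300 nM or [3H]5-HT 100–200 nM added for 3 min (DA) or 6–10 min (NE, 5-HT). Blanks kept on ice. Filtration and scintillation counting. Percent inhibition at 0.100 μM when weak.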

Mus musculus [19] = assay: Ability to antagonise intraperitoneal dose; inactive (<10% antagonism) at 30 mg/kg is represented as I-30.; assay type: functional, organism-based; parameters: dose 30 mg/kg; how it was run: as §3
[20] = target: Norepinephrine transporter (Rattus norvegicus, UniProt Q9WTR4); assay: Inhibition of uptake of tritiated norepinephrine (NE) in rat synaptosomes; assay type: subcellular, Brain
[21] = target: Serotonin 2 (5-HT2) receptor (Rattus norvegicus, UniProt P30994+P08909+P14842); assay: as §5; assay type: protein assay
[22] = target: Sodium-dependent dopamine transporter (Rattus norvegicus, UniProt P23977); assay: Inhibition of the uptake of tritiated dopamine (DA) in rat synaptosomes; assay type: subcellular, Brain
Mus musculus [23] = assay: Ability to antagonise tetrabenazine (TBZ)-induced depression measured in mice for ptosis by 10 mg/kg i.p. dose; inactive (<10% antagonism) at 30 mgjkg is represented as I-30.; assay type: functional, organism-based; parameters: dose 10 mg/kg
How it was run: (§7)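 Swiss Webster male albino mice, nonfasted, 18–24 g, 10 per dose and in saline control. Compound given ip 30 min before TBZ 32 mg/kg ip. Motor activity and ptosis scored. Response corrected by Abbott's formula when control response was 90% or less. Doses expressed as free base.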

Rattus norvegicus [24] = assay: Ability to inhibit the uptake of tritiated serotonin(5-HT) at 0.1 mg/kg concentration; assay type: functional
Mus musculus [25] = assay: as §6; assay type: functional, organism-based; how it was run: as §7; remark: listed apart in the source

Sequence of Sodium-dependent serotonin transporter (Rattus norvegicus) (P31652 whole entry): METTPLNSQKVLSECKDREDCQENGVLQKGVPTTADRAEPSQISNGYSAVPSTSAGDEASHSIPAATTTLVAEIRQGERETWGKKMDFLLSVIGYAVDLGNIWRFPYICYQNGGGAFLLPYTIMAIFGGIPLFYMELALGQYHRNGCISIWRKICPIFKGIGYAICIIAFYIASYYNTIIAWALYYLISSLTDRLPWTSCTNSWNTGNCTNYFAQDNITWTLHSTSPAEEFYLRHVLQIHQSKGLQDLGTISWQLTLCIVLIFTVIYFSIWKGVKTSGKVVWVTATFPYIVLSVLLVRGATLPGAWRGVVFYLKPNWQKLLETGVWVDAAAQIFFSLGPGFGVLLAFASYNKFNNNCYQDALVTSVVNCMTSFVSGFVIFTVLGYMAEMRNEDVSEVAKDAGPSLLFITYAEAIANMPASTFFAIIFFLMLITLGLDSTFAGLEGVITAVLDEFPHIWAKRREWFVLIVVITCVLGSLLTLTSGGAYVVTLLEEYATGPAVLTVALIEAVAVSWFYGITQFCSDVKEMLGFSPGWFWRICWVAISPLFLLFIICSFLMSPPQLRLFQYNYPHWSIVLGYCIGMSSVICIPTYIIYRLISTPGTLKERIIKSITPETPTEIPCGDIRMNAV
Sequence of D(2) dopamine receptor (Rattus norvegicus) (P61169 whole entry): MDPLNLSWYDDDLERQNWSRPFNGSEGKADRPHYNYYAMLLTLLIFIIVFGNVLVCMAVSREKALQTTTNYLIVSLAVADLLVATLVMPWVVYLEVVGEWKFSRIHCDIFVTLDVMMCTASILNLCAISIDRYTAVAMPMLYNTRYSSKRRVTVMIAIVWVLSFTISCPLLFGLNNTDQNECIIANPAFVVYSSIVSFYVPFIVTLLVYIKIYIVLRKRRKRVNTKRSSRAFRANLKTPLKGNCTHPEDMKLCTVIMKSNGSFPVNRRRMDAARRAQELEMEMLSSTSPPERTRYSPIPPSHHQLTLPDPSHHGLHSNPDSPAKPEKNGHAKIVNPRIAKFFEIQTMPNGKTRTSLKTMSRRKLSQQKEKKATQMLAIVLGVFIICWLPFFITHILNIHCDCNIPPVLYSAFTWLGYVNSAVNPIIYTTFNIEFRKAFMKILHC
Sequence of Serotonin 2 (5-HT2) receptor (Rattus norvegicus) (P08909 whole entry, looked up): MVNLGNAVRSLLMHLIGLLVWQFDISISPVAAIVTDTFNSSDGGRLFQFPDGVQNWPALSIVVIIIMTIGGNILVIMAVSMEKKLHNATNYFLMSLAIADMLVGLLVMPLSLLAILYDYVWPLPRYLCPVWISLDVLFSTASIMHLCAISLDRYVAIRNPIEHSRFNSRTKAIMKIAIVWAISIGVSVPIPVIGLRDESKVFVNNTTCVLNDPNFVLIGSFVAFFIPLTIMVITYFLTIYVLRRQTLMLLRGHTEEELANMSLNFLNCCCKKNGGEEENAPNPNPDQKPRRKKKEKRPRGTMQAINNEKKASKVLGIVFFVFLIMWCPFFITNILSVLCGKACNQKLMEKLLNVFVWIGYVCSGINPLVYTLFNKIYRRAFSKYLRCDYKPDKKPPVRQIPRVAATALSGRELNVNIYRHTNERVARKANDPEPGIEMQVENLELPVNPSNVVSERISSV
Sequence of Serotonin 2 (5-HT2) receptor (Rattus norvegicus) (P14842 whole entry, looked up): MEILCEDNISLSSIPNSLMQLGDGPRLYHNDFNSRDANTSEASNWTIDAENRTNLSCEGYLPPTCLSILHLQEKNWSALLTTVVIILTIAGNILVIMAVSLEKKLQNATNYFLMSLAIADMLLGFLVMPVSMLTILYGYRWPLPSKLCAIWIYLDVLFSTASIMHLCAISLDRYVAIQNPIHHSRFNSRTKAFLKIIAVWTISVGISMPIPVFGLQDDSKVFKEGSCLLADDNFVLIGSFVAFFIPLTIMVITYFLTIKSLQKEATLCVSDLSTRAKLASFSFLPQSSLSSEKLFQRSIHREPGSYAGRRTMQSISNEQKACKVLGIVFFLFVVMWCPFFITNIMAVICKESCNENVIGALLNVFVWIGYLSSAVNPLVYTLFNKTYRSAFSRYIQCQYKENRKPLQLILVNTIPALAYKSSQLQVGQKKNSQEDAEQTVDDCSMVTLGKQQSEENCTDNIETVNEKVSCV
Sequence of Serotonin 2 (5-HT2) receptor (Rattus norvegicus) (P30994 whole entry, looked up): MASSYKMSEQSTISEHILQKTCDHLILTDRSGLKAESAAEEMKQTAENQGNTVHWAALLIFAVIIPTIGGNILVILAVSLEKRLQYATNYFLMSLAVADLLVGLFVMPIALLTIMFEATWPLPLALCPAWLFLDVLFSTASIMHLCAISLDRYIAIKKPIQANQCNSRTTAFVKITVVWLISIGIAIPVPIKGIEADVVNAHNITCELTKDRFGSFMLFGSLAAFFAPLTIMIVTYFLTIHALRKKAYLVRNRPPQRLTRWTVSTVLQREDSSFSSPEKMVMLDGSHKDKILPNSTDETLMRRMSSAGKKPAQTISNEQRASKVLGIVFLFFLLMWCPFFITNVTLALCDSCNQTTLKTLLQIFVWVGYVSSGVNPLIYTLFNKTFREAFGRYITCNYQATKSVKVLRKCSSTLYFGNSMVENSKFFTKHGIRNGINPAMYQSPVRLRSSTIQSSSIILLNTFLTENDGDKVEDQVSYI
Sequence of Sodium-dependent dopamine transporter (P23977 whole entry): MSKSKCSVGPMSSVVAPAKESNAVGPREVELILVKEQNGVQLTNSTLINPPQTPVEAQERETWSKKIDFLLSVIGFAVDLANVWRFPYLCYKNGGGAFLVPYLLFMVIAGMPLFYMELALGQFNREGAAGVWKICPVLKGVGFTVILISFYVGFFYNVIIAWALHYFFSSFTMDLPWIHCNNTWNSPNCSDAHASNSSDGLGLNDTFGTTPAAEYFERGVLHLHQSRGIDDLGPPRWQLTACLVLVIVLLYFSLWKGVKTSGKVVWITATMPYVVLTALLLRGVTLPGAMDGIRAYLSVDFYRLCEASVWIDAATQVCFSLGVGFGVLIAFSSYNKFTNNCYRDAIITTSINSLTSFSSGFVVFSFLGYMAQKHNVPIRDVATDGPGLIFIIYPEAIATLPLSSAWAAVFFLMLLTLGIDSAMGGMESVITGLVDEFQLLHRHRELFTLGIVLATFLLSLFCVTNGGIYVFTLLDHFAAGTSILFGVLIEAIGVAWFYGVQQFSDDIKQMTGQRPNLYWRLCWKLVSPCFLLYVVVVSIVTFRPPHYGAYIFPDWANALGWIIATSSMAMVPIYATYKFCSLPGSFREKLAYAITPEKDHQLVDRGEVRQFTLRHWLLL
Sequence of Sodium-dependent dopamine transporter (Rattus norvegicus) (P23977 whole entry): as above
Sequence of Norepinephrine transporter (Q9WTR4 whole entry): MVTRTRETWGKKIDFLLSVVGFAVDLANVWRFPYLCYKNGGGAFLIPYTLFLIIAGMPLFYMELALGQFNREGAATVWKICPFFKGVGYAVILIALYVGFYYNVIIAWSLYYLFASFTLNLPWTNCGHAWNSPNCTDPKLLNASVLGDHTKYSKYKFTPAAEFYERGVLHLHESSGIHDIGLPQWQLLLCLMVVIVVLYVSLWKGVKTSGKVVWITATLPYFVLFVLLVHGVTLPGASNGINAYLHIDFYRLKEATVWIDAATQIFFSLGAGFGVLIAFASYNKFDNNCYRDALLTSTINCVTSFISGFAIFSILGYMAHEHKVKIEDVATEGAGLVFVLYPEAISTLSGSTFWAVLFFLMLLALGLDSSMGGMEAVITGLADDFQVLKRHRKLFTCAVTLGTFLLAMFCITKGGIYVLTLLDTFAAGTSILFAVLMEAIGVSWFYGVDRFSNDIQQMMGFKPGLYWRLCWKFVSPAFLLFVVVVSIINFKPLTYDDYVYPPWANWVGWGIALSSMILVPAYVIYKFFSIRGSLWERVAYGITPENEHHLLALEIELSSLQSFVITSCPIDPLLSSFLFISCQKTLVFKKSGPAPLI
Sequence of Norepinephrine transporter (Rattus norvegicus) (Q9WTR4 as listed by the source): as the sequence (Q9WTR4 whole entry) above

Clc1ccc([C@@H]2CN3CCC[C@H]3c3ccccc32)c(Cl)c1
Inhibition (Rattus norvegicus [1]): 34% | Inhibition (Rattus norvegicus [2]): 31% | Inhibition (Rattus norvegicus [3]): 52%

Br.Fc1ccc([C@@H]2CN3CCC[C@H]3c3cc(F)ccc32)cc1
inhibition [4]: 38% | ED50 (Mus musculus [5]): 1.6 mg/kg | inhibition [6]: 21% | inhibition [7]: -9% | Ki (Rattus norvegicus [8]): ~100 nM | inhibition [9]: 5% | inhibition [10]: 48% | behavior (Mus musculus [11]): Partial stimulant | ED50 (Mus musculus [12]): > 60 mg/kg

c1ccc([C@@H]2CN3CCCC[C@H]3c3ccccc32)cc1
Ki (Rattus norvegicus [13]): 1000 nM | inhibition [14]: 11% | inhibition [15]: 27% | behavior (Mus musculus [11]): Weak

Br.c1csc([C@@H]2CN3CCC[C@H]3c3ccsc32)c1
ED50 (Mus musculus [16]): inactive | behavior (Mus musculus [17]): Significant depressant | Inhibition (Rattus norvegicus [18]): 2% | ED50 (Mus musculus [19]): inactive

O=C(Nc1ccccc1)Nc1ccc([C@@H]2CN3CCC[C@H]3c3ccccc32)cc1
ED50 (Mus musculus [5]): 10 mg/kg | Ki [20]: 41.3 nM | Ki [21]: 54 nM | ED50 (Mus musculus [12]): > 60 mg/kg | Ki [22]: 9.8 nM

c1ccc([C@@H]2CN3CCC[C@H]3c3ccsc32)cc1
ED50 (Mus musculus [23]): inactive | inhibition in vivo at 0.1 mg/kg (Rattus norvegicus [24]): 28% | ED50 (Mus musculus [25]): inactive | behavior (Mus musculus [17]): Significant depressant

Source: ChEMBL document CHEMBL1123812, “Pyrroloisoquinoline antidepressants. 2. In-depth exploration of structure-activity relationships” (J Med Chem, 1987)
